Screening data as filed in PubChem BioAssay.
Shown are actives, neighbours in structure and some others; about 3.5% of the full set was active somewhere.
HMGR II inh: E. faecalis class II HMG-CoA reductase inhibition | AID 1066 | purified E. faecalis HMGR, NADPH absorbance 340 nm kinetic | inhibition, % at 10 µM | actives 0.41% (n = 190,000);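 active = inhibition above a set limit, the median over all tested compounds plus 3 SD, cut at about 9.5% in these data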;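 also: enzyme runs in reverse so mevalonate oxidation gives rising NADPH absorbance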
bCat nuc transl: modulators of beta-catenin nuclear translocation; HeLa beta-catenin nuclear translocation, immunofluorescence imaging; nuclear translocation activity, % at 5 µM; actives 0.3% (n = 190,000); AID 1665;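 active = nuclear translocation activity above 50% at 5 µM, with a well cell count of 50 or more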;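 also: per-cell ratio of nuclear to cytoplasmic median beta-catenin stain intensity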
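test system = HeLa cells, endogenous beta-catenin | dosing = single 5 µM dose plus 0.02–20 µM confirmation series | times = compound treatment 24 h, 37°C, 5% CO2 | technique = beta-catenin immunofluorescence imaging with DAPI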
RAM network inh: yeast RAM network inhibition | inhibition, % at 50 µM | actives 1.8% (n = 190,000) | S. cerevisiae dse1pr::URA3 reporter, 5-FOA growth OD615, 2 d; analog-sensitive cbk1-as2 kinase mutant strain | AID 868;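 active = inhibition above a set limit, 3 SD over mean compound inhibition, cut at about 8.4% in these data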;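 also: inhibition rescues growth on 5-FOA so higher OD means more RAM inhibition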
Yeast growth inh: yeast BB579 growth reduction in restrictive medium. S. cerevisiae BB579 growth, OD615, 48 h. inhibition, % at 10 µM. actives 0.51% (n = 140,000);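 active = inhibition above a set limit, 3 SD over the mean compound inhibition, cut at about 44% in these data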
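Detection: OD615 turbidity measurement; Material: Saccharomyces cerevisiae DeaD strain BB579, replicative lifespan model yeast; Timing: 48 h exposure, 30 °C; Doses: single 10 µM dose; Medium: CSMM-D restrictive synthetic medium containing dextrose (glucose); Controls: amphotericin B at 10 µg/mL as positive control.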
Yeast lifespan up: extends the lifespan of yeast | AID 775 | S. cerevisiae growth with nicotinamide, OD615; deaD strain in restrictive glucose medium | inhibition of the nicotinamide effect, % at 10 µM | actives 0.68% (n = 130,000);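 active = inhibition above a set limit, placed 3 SD over the median of all compounds, cut at about 26% in these data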
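Assay system: DeaD-strain S. cerevisiae. Medium: CSMM-D glucose medium, restrictive. Reagent: nicotinamide, 1.5 mM, co-present with compound. Compound: 10 µM single point, 0.25% DMSO. Schedule: culture preincubation 4 h, compound exposure 48 h, both 30 °C. Detection: absorbance at 615 nm.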
MT stabilizer: microtubule stabilizers in HeLa cells; actives 0.83% (n = 200,000); HeLa tubulin immunostaining HCS, 24 h; share of cells brighter than vehicle mean+2SD; % tubulin-high responders, % at 10 µM;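 active = plate Z-score above 3 for both tubulin-high and condensed-nucleus cell shares, with cell loss under 80%, at 10 µM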;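 also: anti alpha tubulin signal scored within the nucleus-defined area of each cell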
RAM efflux-def: RAM network inhibition, efflux-deficient strain | S. cerevisiae efflux-deficient reporter strain, 5-FOA growth OD615, 2 days | shares compounds with RAM network inh | 1,200 tested, under 10 active | max inhibition, %; call rule not given here
Hits are given with their value; . = inactive; / = no result given.

SMILES	HMGR II inh	bCat nuc transl	RAM network inh	Yeast growth inh	Yeast lifespan up	MT stabilizer	RAM efflux-def
C=CCn1c(=NC(=O)c2ccccc2[N+](=O)[O-])sc2cc(S(C)(=O)=O)ccc21	.	.	.	.	.	.	/
CCCCCCn1c(=O)c(C(=O)N/N=C/c2cccc(F)c2)c(O)c2ccccc21	.	/	16.3	/	/	.	.
Cc1cc(O)c(/C=N/Nc2ccc(F)cc2)c(=O)o1	.	.	.	/	/	.	/
CSCSC1=C(C#N)C(c2ccc(Cl)cc2)C(C(C)=O)=C(C)N1 (stereo not drawn)	.	.	15.2	.	.	.	.
COc1ccc(CCNC(=O)CSc2nc(-c3ccco3)cc(C(F)(F)F)n2)cc1OC	.	.	.	.	.	.	/
O=c1c(-c2cccc([N+](=O)[O-])c2)[n+]([O-])c2ccccc2n1O	/	.	/	/	/	/	/
CC(C)CCC(C)N=Cc1c(O)n(Cc2ccccc2)c(=O)c2ccccc12 (stereo not drawn)	.	.	17	.	.	.	.
N#Cc1c(SCC(=O)O)nc(N2CCCCC2)c2c1CCCC2	.	/	.	.	.	.	/
COc1ccc(-c2c/c(=N\c3nc(-c4ccccc4)c(C)s3)c3ccccc3o2)cc1O	.	164.6	11.4	.	.	.	.
COC(=O)c1c(NC(=O)CSc2nnc(C)c(=O)[nH]2)sc(C)c1C	.	.	.	/	/	.	/
CCc1oc2ccccc2c1C(=O)c1cc(Br)c(O)c(Br)c1	.	.	16	82	.	.	.
COC(=O)C1=C(C)NC2=C(C(=O)CCC2)C1c1ccsc1 (stereo not drawn)	.	.	.	.	.	.	/
c1ccc(-c2nc(CSc3nnnn3-c3ccccc3)cs2)cc1	.	.	.	.	.	.	.
CCCSc1cc(NCCOC(C)=O)c([N+](=O)[O-])c2nonc12	.	.	.	.	.	.	/
Cc1ccc(-n2c(SCC(=O)Nc3cccc(S(=O)(=O)NC4=NCCCCC4)c3)nc3ccccc3c2=O)cc1C	.	.	11.6	.	.	.	.
O=C(CSc1ccc(Cl)cc1)N1CCN(c2ccc([N+](=O)[O-])cc2Cl)CC1	.	.	14.2	.	.	.	.
O=C(CN(C(=O)CSc1nnc(COc2ccccc2)o1)c1ccc(F)cc1)NC1CCCC1	.	.	15.4	.	.	.	.
CCN(CC)C(=O)CSc1nc(N)c(C#N)c(-c2cccs2)c1C#N	.	.	.	.	/	.	/
CCCSC1=N/C(=C/c2ccsc2)C(=O)N1c1ccccc1	.	.	12.1	.	.	.	.
CCC(=NCc1ccccc1)C1=C(O)C(C(=O)OC)C(C)(C)CC1=O (stereo not drawn)	.	.	.	.	.	.	/
CC(C)NC(=O)CC(c1ccccc1)c1cc(Br)ccc1O (stereo not drawn)	.	/	.	.	.	.	/
COc1ccc(CCNC(=O)/C(C#N)=C/c2cccc(OCc3ccccc3)c2)cc1OC	.	.	14	.	.	.	.
COc1ccc(C(=O)Nc2cc(C)nn2-c2nc3ccccc3[nH]2)c(OC)c1	.	.	.	/	/	.	/
CCOc1ccc(N/C(=N/c2nc(C)cc(C)n2)NC(C)=O)cc1	/	.	/	/	/	/	/
COc1ccc(C(=O)/C=C/Nc2ccc(S(=O)(=O)Nc3ncccn3)cc2)cc1	.	.	12	.	.	.	.
SMILES	HMGR II inh	bCat nuc transl	RAM network inh	Yeast growth inh	Yeast lifespan up	MT stabilizer	RAM efflux-def
S=C(NCC1CCCCC1)Nc1ccc(Oc2ccccc2)cc1	.	/	14.8	48.9	.	.	.
C=CCn1c(SCC(=O)Nc2ccccc2C)nnc1-c1ccncc1	.	.	14	.	.	.	.
CC(C)C[C@H](NC(=O)c1[nH]cnc1C(=O)N[C@H](C)c1ccccc1)C(=O)OCc1ccccc1	.	.	12	/	/	.	.
CCN(CC)c1ccc2cc(-c3nc4ccccc4[nH]3)c(=O)oc2c1	.	.	.	.	.	.	/
COc1cc(O)c2c(c1)OC(C)(C)CC2=O	.	/	.	.	.	.	/
CCCCN(C(=O)c1cccc2c(=O)c(C)c(-c3ccccc3)oc12)c1ccccc1	.	.	16	.	29	.	.
O=C(CSc1ccc(Cl)cc1)N1CCN(c2c(Cl)cccc2[N+](=O)[O-])CC1	.	.	16.6	.	.	.	.
C(=N\Nc1nc2ccccc2[nH]1)/c1ccc2c(c1)OCO2	.	.	.	/	/	.	/
Cc1cc(NC(=O)c2c(-c3c(Cl)cccc3Cl)noc2C)n(C)n1	/	.	/	/	/	/	/
CC(C)CCOc1ncnc2c1sc1nc3c(cc12)CSC(C)(C)C3	.	.	13	.	/	.	.
CCOc1ccccc1NC(=O)C(OC(=O)c1cc(C)oc1C)c1ccccc1 (stereo not drawn)	.	/	14	.	.	.	.
CNC(=S)N1N=C(c2ccc(C)cc2)CC1c1ccc(Br)cc1 (stereo not drawn)	.	/	21	.	.	.	.
COc1cccc(C(=O)C2CN(c3ccccc3)CC2c2ccc(Cl)cc2)c1 (stereo not drawn)	.	.	15	.	.	.	.
CCOC(CNC(=O)Cn1nc(C)c2ccccc21)OCC	.	.	.	/	/	.	/
COc1ccc(-c2nc3ccccc3c(=O)n2CCOc2ccc(C)cc2C)cc1	.	.	14.8	.	.	.	.
COc1ccc(-c2nc3ccccc3c(=O)n2CCOc2cc(C)ccc2C)cc1	.	.	14.0	.	.	.	.
CCSc1nnc(NC(=O)COc2ccc(Cl)cc2)s1	.	.	.	/	/	.	/
CCc1ccc(NC(=O)Cn2c(SC)nc3ccccc32)cc1	.	.	20.6	.	.	.	.
COC(=O)c1cc2c(ccn2-c2ccc(F)cc2)n1Cc1ccc(OC)cc1	.	.	15	.	.	.	.
O=C(NC1CC1)c1cccc(Nc2ccc(-c3ccc4c(c3)OCCO4)nn2)c1	.	/	.	.	.	.	/
Cc1ccc(S(=O)(=O)N2CCC(C)CC2)cc1[N+](=O)[O-]	.	.	22.5	/	/	.	.
COc1ccc(N=C2S/C(=C\c3cccs3)C(=O)N2CC(C)C)cc1	.	.	.	.	.	.	/
Cc1ccc(Nc2c([N+](=O)[O-])c(=O)oc3ccccc23)cc1	.	.	.	/	/	.	/
CC(/C=C1\SC(=S)N(c2ccc(C(=O)O)cc2)C1=O)=C\c1ccccc1	/	.	/	/	/	/	/
CCCCCCNC(=O)CC(c1ccccc1)c1cc(Br)ccc1O (stereo not drawn)	.	.	11	.	/	.	.
Cc1cc(S(=O)(=O)N(Cc2cccs2)Cc2ccccc2F)ccc1-n1cnnn1	.	.	13	.	.	.	.
Cn1c(NCc2ccccc2)nc2c1c(=O)n(Cc1ccc(Br)cc1)c(=O)n2C	.	.	.	.	.	.	/
Cc1ccc(CNC(=O)C(=O)NCC2OCCN2C(=O)c2ccc3c(c2)OCO3)cc1 (stereo not drawn)	.	.	.	/	/	.	/
COC(=O)c1[nH]c2ccc(C)cc2c1NS(=O)(=O)c1ccc(F)c(C)c1	.	.	.	.	.	.	/
CCCCCCCCC(=O)NNC(=O)c1c(O)c2ccccc2n(CC)c1=O	.	.	12.7	/	/	.	.
